ChEMBL document CHEMBL1671645, “Pharmacokinetics and absorption of posaconazole oral suspension under various gastric conditions in healthy volunteers” (Antimicrob Agents Chemother, 2009)

Columns and labels:
Homo sapiens [1] = test: Apparent total body clearance in fasted healthy human at 200 mg QID, po administered as suspension for 7 days; format: ADME, organism-based; conditions: in vivo, 168 h
Summary of the method: (§1)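 Twelve healthy subjects took oral suspension for 7 days as 400 mg BID or 200 mg QID, either fasting or with a Boost-type nutritional supplement, in a crossover with 14–21 day washouts. Nonfat snacks of 800 cal/day or less were allowed. Plasma was sampled 0–168 h after the day-7 morning dose only and analysed by LC-MS/MS. AUC is AUC_τ, normalized to dose.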

Homo sapiens [2] = test: Toxicity in healthy human assessed as adverse events at 200 mg QID, po administered as suspension for 7 days coadministered with nutritional supplement; format: organism-based; conditions: in vivo, 168 h
Summary of the method: (§2)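 Healthy volunteers monitored for adverse events, vital signs, clinical laboratory values and 12-lead ECG. Adverse events tabulated by body system or organ class and severity and summarized by treatment across the crossover regimens.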

[3] = Apparent total body clearance in fasted healthy human at 400 mg administered as single dose suspension after 20 mins after consumption of high fat meal; format: ADME, organism-based; conditions: in vivo
Summary of the method: (§3)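 In a crossover of 12 healthy subjects, each took a single 400 mg oral suspension dose 5 min before, midway through (about 10 min into a 20-min meal), or 20 min after a high-fat meal of about 50 g fat. Plasma was drawn 0–168 h and measured by LC-MS/MS. Parameters are noncompartmental, with AUC to the last measurable time.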

Homo sapiens [4] = test: Toxicity in healthy human assessed as dizziness at 400 mg BID, po administered as suspension for 7 days; format: organism-based; conditions: in vivo, 168 h
Summary of the method: (§4)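 Healthy volunteers (n = 12) took oral posaconazole suspension (40 mg/ml) for 7 days in a four-way randomized crossover with a 14- to 21-day washout. Subjects stayed fasted throughout, with nonfat snacks up to 800 cal/day allowed. Where given, Boost was taken with each dose. Safety covered adverse events, vital signs, clinical labs and 12-lead ECG, with AEs tabulated by body system and severity per treatment.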

[5] = Apparent total body clearance in fasted healthy human at 400 mg administered as single dose suspension after consumption of high fat meal; format: ADME, organism-based; conditions: in vivo; summary of the method: as §3
[6] = Half life in fasted healthy human at 400 mg BID, po administered as suspension for 7 days; format: ADME, organism-based; conditions: in vivo
Summary of the method: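 Healthy volunteers given oral suspension (40 mg/ml) for 7 days, fasted or with nutritional supplement (Boost); four-way crossover, 14–21-day washout, nonfat snacks ≤800 cal/day allowed. On day 7 only the morning dose was given; plasma sampled predose to 168 h after it. LC-MS/MS (LLOQ 5.00 ng/ml). t1/2 = ln(2)/K from log-linear terminal slope; Tmax as median.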

Homo sapiens [7] = test: Toxicity in healthy human assessed as headache at 400 mg BID, po administered as suspension for 7 days coadministered with nutritional supplement; format: organism-based; conditions: in vivo, 168 h; summary of the method: as §4
[8] = Apparent total body clearance in healthy human at 400 mg administered as single dose suspension coadministered with nutritional supplement; format: ADME, organism-based; conditions: in vivo
Summary of the method: (§5)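 A three-way crossover in 13 healthy subjects gave one 400 mg oral suspension dose with a nutritional supplement, either alone, with metoclopramide 10 mg orally three times daily on the day before and the day of dosing, or with a single 4 mg dose of loperamide. Plasma was taken 0–168 h for LC-MS/MS. Analysis was noncompartmental.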

Homo sapiens [9] = test: Toxicity in healthy human assessed as asthenia at 400 mg BID, po administered as suspension for 7 days; format: organism-based; conditions: in vivo, 168 h; summary of the method: as §2
[10] = Cmax in healthy human plasma at 400 mg administered as single dose suspension coadministered with nutritional supplement and 4 mg loperamide as two 2 mg tablets; format: ADME, organism-based; design: dose 400 mg; conditions: po
Summary of the method: (§6)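 Oral suspension (40 mg/ml) single dose with nutritional supplement plus loperamide 4 mg single dose, healthy volunteers, three-way crossover with 7–10-day washout. EDTA plasma drawn predose and 1–168 h postdose. LC-MS/MS assay (LLOQ 5.00 ng/ml). Noncompartmental parameters; Tmax reported as median (range).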

[11] = Tmax in healthy human at 400 mg administered as single dose suspension coadministered with nutritional supplement; format: ADME, organism-based; conditions: in vivo
Summary of the method: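 Single oral suspension dose with nutritional supplement, alone or with metoclopramide 10 mg orally three times daily on the day before and the day of dosing; three-way crossover, 7–10-day washout. EDTA plasma predose to 168 h, LC-MS/MS (LLOQ 5.00 ng/ml). t1/2 = ln(2)/K from terminal slope; Tmax median.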

Homo sapiens [12] = test: Toxicity in healthy human assessed as adverse events at 400 mg administered as single dose suspension after consumption of high fat meal; format: organism-based; conditions: in vivo; summary of the method: as §2
[13] = AUC in healthy human at 400 mg administered as single dose suspension coadministered with nutritional supplement and 4 mg loperamide as two 2 mg tablets; format: ADME, organism-based; conditions: plasma; summary of the method: as §5
Homo sapiens [14] = test: Toxicity in healthy human assessed as adverse events at 400 mg administered as single dose suspension 5 mins before consumption of high fat meal; format: organism-based; conditions: in vivo; summary of the method: as §2
[15] = Tmax in healthy human at 400 mg administered as single dose suspension coadministered with nutritional supplement and 4 mg loperamide as two 2 mg tablets; format: ADME, organism-based; conditions: in vivo; summary of the method: as §6
[16] = Cmax in healthy human plasma at 200 mg QID, po administered as suspension for 7 days coadministered with nutritional supplement; format: ADME, organism-based; design: dose 200 mg, route oral; summary of the method: as §1
[17] = Half life in fasted healthy human at 400 mg administered as single dose suspension coadministered with acidic carbonated beverage; format: ADME, organism-based; conditions: in vivo
Summary of the method: (§7)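 Single oral suspension dose in fasting healthy volunteers, alone, with 12 oz ginger ale, after esomeprazole 40 mg once each morning days −2 to 1, or both; four-way crossover, 7–10-day washout. EDTA plasma 0–168 h. LC-MS/MS (LLOQ 5.00 ng/ml). t1/2 = ln(2)/K from terminal log-linear regression; Tmax median.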

[18] = Apparent volume of distribution in fasted healthy human at 400 mg administered as single dose suspension coadministered with proton pump inhibitor; format: ADME, organism-based; conditions: in vivo, read-out: Vc/F
Summary of the method: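 This was a four-way crossover in 12 healthy subjects with 7–10 day washouts. Each took one fasting 400 mg oral suspension dose, with 12 oz ginger ale and/or esomeprazole 40 mg once each morning on days −2 to 1, with dosing on day 1. Plasma was sampled 0–168 h and measured by LC-MS/MS (LLOQ 5.00 ng/ml). Analysis was noncompartmental, with CL/F = dose/AUC_I and V/F = (CL/F)/K.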

[19] = Apparent total body clearance in fasted healthy human at 400 mg administered as single dose suspension 5 mins before consumption of high fat meal; format: ADME, organism-based; conditions: in vivo; summary of the method: as §3
[20] = AUC in fasted healthy human at 400 mg administered as single dose suspension 5 mins before consumption of high fat meal; format: ADME, organism-based; conditions: plasma; summary of the method: as §3
[21] = Tmax in fasted healthy human at 400 mg administered as single dose suspension coadministered with acidic carbonated beverage; format: ADME, organism-based; conditions: in vivo; summary of the method: as §7
[22] = Tmax in fasted healthy human at 400 mg administered as single dose suspension; format: ADME, organism-based; conditions: in vivo; summary of the method: as §7
[23] = AUC in fasted healthy human at 400 mg administered as single dose suspension after consumption of high fat meal; format: ADME, organism-based; conditions: plasma; summary of the method: as §3
Homo sapiens [24] = test: Toxicity in healthy human assessed as adverse events at 400 mg BID, po administered as suspension for 7 days; format: organism-based; conditions: in vivo, 168 h; summary of the method: as §2
Homo sapiens [25] = test: Toxicity in healthy human assessed as fatigue at 400 mg administered as single dose suspension coadministered with nutritional supplement and 4 mg loperamide as two 2 mg tablets; format: organism-based; conditions: in vivo
Summary of the method: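 Three-way randomized crossover in 13 healthy volunteers with a 7- to 10-day washout. Each period was one 400-mg oral posaconazole suspension dose with a nutritional supplement. Metoclopramide 10 mg was given orally three times daily on the day before and the day of dosing; loperamide was a single 4 mg. Safety was assessed from adverse events, tabulated by body system and severity per treatment.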

Structure (SMILES): CC[C@@H]([C@H](C)O)n1ncn(-c2ccc(N3CCN(c4ccc(OC[C@@H]5CO[C@@](Cn6cncn6)(c6ccc(F)cc6F)C5)cc4)CC3)cc2)c1=O [POSACONAZOLE]
- CL/F (Homo sapiens [1]): 21.2 L/h
- Activity (Homo sapiens [2]): 75%
- CL/F [3]: 395 mL/min
- Activity (Homo sapiens [4]): 33%
- CL/F [5]: 395 mL/min
- half-life [6]: 25.7 h
- Activity (Homo sapiens [7]): 25%
- CL/F [8]: 823 mL/min
- Activity (Homo sapiens [9]): 25%
- Cmax [10]: 294 ng/mL
- Tmax [11]: 5.5 h
- Activity (Homo sapiens [12]): 25%
- AUC [13]: 10400 ng·h/mL
- Activity (Homo sapiens [14]): 25%
- Tmax [15]: 5 h
- Cmax [16]: 2160 ng/mL
- half-life [17]: 25.2 h
- Vd/F [18]: 4350 L
- CL/F [19]: 957 mL/min
- AUC at 5 min [20]: 10000 ng·h/mL
- Tmax [21]: 4 h
- Tmax [22]: 5 h
- AUC [23]: 21000 ng·h/mL
- Activity (Homo sapiens [24]): 75%
- Activity (Homo sapiens [25]): 15%
